# M5 PAM: human M5 muscarinic receptor positive allosteric modulators, primary screen, CHO-K1 cells, Fluo-8 calcium fluorescence. activation, % at 3 µM. hit rate 0.3% among 360,000. Muscarinic acetylcholine receptor M5 (Homo sapiens), P08912. CHO-K1 hM5, ACh EC20 PAM; 0% = ACh EC20, 100% = ACh EC100;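 active = activation above the run cutoff, the mean activation of all test compounds plus 3 SD, cut at about 18% in these data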
#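 Assay system: CHO-K1 hM5 cells / Incubation: Fluo-8 loading 80 min at 37 °C plus 30 min room temperature / Technique: Fluo-8 calcium dye fluorescence, kinetic read / Repeats: single replicate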
# M5 antag: human M5 muscarinic receptor antagonists, primary screen, CHO cells, Fluo-8 calcium fluorescence; CHO-hM5 cells, ACh EC80; inhibition, % at 3 µM; hit rate 0.59% among 360,000; AID 624040, 2012;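 active = inhibition above a per-plate cutoff, the mean of that plate's test compounds plus 3 SD, cut at about 27% in these data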;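 also: 0% = acetylcholine EC80 with DMSO and 100% = DMSO without agonist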
# M4 PAM: human M4 muscarinic receptor positive allosteric modulators, primary screen, CHO-K1 cells, Fluo-8 calcium fluorescence. Muscarinic acetylcholine receptor M4 (Homo sapiens), P08173. hit rate 0.4% among 360,000. CHO-K1 hM4/Gqi5, ACh EC20; 0% = ACh EC20, 100% = maximal ACh. activation, % at 3 µM. AID 624126, 2012;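 active = activation above its plate's cutoff, the mean activation of sample wells plus 3 SD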
# Target sequence (P08173 whole entry, looked up): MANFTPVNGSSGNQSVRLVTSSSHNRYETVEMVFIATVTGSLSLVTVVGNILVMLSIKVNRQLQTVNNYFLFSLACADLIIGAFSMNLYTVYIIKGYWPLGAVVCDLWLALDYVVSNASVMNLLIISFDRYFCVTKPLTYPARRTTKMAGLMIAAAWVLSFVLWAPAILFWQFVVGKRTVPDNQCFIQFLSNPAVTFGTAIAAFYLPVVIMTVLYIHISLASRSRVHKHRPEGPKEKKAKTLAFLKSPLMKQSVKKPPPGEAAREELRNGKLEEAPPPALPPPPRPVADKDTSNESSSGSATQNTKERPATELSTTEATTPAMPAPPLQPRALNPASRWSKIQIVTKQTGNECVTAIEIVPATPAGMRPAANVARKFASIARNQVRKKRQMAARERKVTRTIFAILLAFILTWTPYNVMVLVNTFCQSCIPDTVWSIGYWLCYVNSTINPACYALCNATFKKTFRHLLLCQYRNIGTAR
# CHRM5 agonist: human M5 muscarinic receptor agonists, primary screen, CHO-K1 cells, Fluo-8 calcium fluorescence | Muscarinic acetylcholine receptor M5 (Homo sapiens), P08912 | CHO-K1 hM5 cells; 0% DMSO wells, 100% maximal acetylcholine response | activation, % at 3 µM | hit rate 0.19% among 360,000 | AID 624037, 2012;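 active = activation above the run's mean over test compounds plus 3 SD, cut at about 23% in these data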;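 also: signal is peak over basal fluorescence ratio across the kinetic read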
# CHRM4 agonist: human M4 muscarinic receptor agonists, primary screen, CHO-K1 cells, Fluo-8 calcium fluorescence; CHO-K1 hM4/Gqi5; vehicle 0%, full acetylcholine response 100%; activation, % at 3 µM; hit rate 0.14% among 360,000;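 active = activation above the run mean over all test wells plus 3 SD, cut at about 32% in these data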;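 also: peak over basal fluorescence ratio per well then scaled between controls; 0% = DMSO wells and 100% = acetylcholine at EC100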
# M4 antag: human M4 muscarinic receptor antagonists, primary screen, CHO cells, Fluo-8 calcium fluorescence | Muscarinic acetylcholine receptor M4 (Homo sapiens), P08173 | CHO-hM4 cells, ACh EC80 | inhibition, % at 3 µM | hit rate 0.73% among 360,000 | AID 624125, 2012;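 active = inhibition above its plate's cutoff, the mean inhibition of sample wells plus 3 SD, cut at about 27% in these data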;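 also: 0% = acetylcholine EC80 with DMSO and 100% = DMSO without agonist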
# * marks the source's active call; other numbers are inactive results. This is a sample that favours compounds with a hit; in the whole collection about 1.8% have one here.
SMILES,M5 PAM,M5 antag,M4 PAM,CHRM5 agonist,CHRM4 agonist,M4 antag
Nc1nc2ccc(Cl)cc2cc1C(=O)NCCc1c[nH]c2ccccc12,-23.6,26.1,-13.9,8.5,20.1,28.3*
O=C(NC(=S)Nc1ccc(O)cc1)C1CCCC1,1.3,-3.4,4.2,1.0,0.4,2.1
CCC(C)(C(=O)Nc1ccc(OC)cc1)N(C)C(=O)Cn1nnnc1N (centres undefined),19.4*,-2.6,8.6,0.9,2.1,-24.8
Cn1nc(C(C)(C)C)c([N+](=O)[O-])c1C(=O)NC(C)(C)C,4.1,5.3,32.4*,1.4,1.5,0.9
CCCNC(=O)C1CCC(CNS(=O)(=O)c2cccc3nsnc23)CC1 (centres undefined),5.9,-1.5,15.8*,-4.3,1.2,2.9
CC[N+](C)(CC)CCOC(=O)C(O)(c1ccccc1)C1CCCCC1 (centres undefined),-18.3,98.0*,-17.8,-1.6,0.2,98.7*
Cc1cc(C)[n+](Cc2ccccc2)cc1C(N)=O,4.6,2.8,-10.6,-11.2,0.3,-2.6
CCC(O)(CCN1CCCCC1)c1ccccc1 (centres undefined),-23.3,22.7,-13.1,-9.9,0.0,33.0*
Cc1cc(-c2ccccc2)[nH]c(=O)c1S(=O)(=O)c1ccccc1,21.1*,4.0,1.6,-4.0,2.7,-2.8
CCN(CC)CCNC(=O)Cn1ncc2ccccc2c1=O,20.4*,-10.7,18.4,8.0,0.4,0.3
COc1cc(/C=C2/C(=O)NN(c3ccc(Cl)cc3)C2=O)cc(Br)c1O,19.7*,-3.5,2.6,6.3,0.2,-1.3
CCOC(=O)c1sc(=S)n(-c2ccccc2)c1SC,-11.4,1.8,-17.7,-7.4,-1.8,14.1
Cc1cccc2cc(CN(CC3CCCO3)C(=O)NC3CCCCC3)c(=O)[nH]c12 (centres undefined),-2.7,1.9,-4.4,-1.0,1.1,13.8
COc1ccc(-c2nc3ccc(N4CCCC4)cc3c(=O)[nH]2)cc1OC,18.7*,-7.0,3.6,-4.5,1.7,-10.5
CCN(CC)CCn1c(=S)[nH]c2cc(C(=O)NCc3ccccc3Cl)ccc2c1=O,1.4,5.3,-3.7,-7.3,-0.7,9.9
Cc1nc2nc(SCC(=O)NCCCN3CCCC3)nn2c(C)c1Cc1ccccc1Cl,-14.9,26.3,-20.1,-8.7,0.6,27.4*
COCCCN1C(=O)C(CC(=O)NCCCCc2ccccc2)CC(C(=O)N(C(C)C)C(C)C)=C1C (centres undefined),2.0,1.1,4.5,2.2,0.9,-2.6
Cc1cc(C(=O)CN2C(=O)NC(C)(c3ccc(F)c(F)c3)C2=O)c(C)n1C1CC1 (centres undefined),-2.3,1.0,1.2,22.3,20.8,-4.1
COc1cc(/C=C2\SC(=S)N(NS(=O)(=O)c3ccccc3)C2=O)ccc1O,-6.3,13.1,-8.1,11.6,10.2,3.5
S=C(NCCc1ccc(Cl)cc1)Nc1ccc(Cl)cc1Cl,-18.2,34.9*,-15.6,-1.5,6.9,9.0
C(=C\c1ccccc1)/CN1CCN(C(c2ccccc2)c2nnnn2-c2ccc3c(c2)OCCO3)CC1 (centres undefined),-22.5,75.0*,-16.1,-7.6,3.3,31.8*
CC1CCCCC1NC(=O)COc1ccccc1C#N (centres undefined),0.1,2.8,2.5,1.2,1.2,9.1
O=C(CCC1CCCN(C2C3CC4CC(C3)CC2C4)C1)NCc1ccc(F)c(F)c1 (centres undefined),0.4,9.7,-19.5,-15.7,0.2,40.6*
Clc1ccc(-c2nnc(CSc3nnc(-c4cccs4)n3Cc3ccccc3)o2)cc1,-18.6,28.6*,-16.8,-1.9,12.5,30.0*
O=c1[nH]c2ccc(S(=O)(=O)N3CCN(c4ccc(F)cc4)CC3)cc2o1,-9.7,7.6,-12.4,3.2,3.7,12.2
SMILES,M5 PAM,M5 antag,M4 PAM,CHRM5 agonist,CHRM4 agonist,M4 antag
CCn1nc(C)c([N+](=O)[O-])c1C(=O)NNC(=O)c1ccc(Cl)cc1,19.5*,-3.4,-5.0,1.8,0.6,-17.8
Cc1cc(Cn2nc(C(=O)NCc3cccc(C(F)(F)F)c3)cc2-c2ccccc2)on1,-3.2,-1.5,0.2,-0.9,1.2,7.0
CCC(=O)c1ccc(OC(=O)c2ccc(Br)o2)cc1,-7.1,0.0,-9.7,35.6*,33.0*,1.5
CCCC(C)c1nnc(NC(=O)C2CCCO2)s1 (centres undefined),-12.4,5.4,-13.1,-7.4,0.1,30.2*
O=C(COc1ccccc1)NC1CCS(=O)(=O)C1 (centres undefined),5.7,-2.9,1.4,1.5,1.4,-5.6
Fc1cccc(Cc2c(-c3cccc(Cl)c3)nc3ccc(Cl)cn23)c1,-4.6,-8.4,-4.6,-0.6,-0.8,-14.7
Cc1ccccc1S(=O)(=O)NC(=O)C1(C)CCN1C(=O)c1ccccc1CCc1ccccc1 (centres undefined),-2.9,-2.9,3.0,-0.1,0.3,-19.9
O=C(NCC1CCCO1)c1ccc2[nH]c3c(c2c1)CCCC3 (centres undefined),1.8,-11.2,-1.2,-0.3,1.1,-10.3
C[C@H](NC(=O)[C@@H]1Cc2ccccc2CN1)C(=O)Nc1ccc2c(c1)OCCO2,20.4*,-20.9,4.7,-3.5,0.7,-11.4
COCCC(=O)N1CCC(Oc2ccc(C(=O)N3CCCC(CCCO)C3)cc2)CC1 (centres undefined),1.1,6.5,5.5,-3.8,4.5,-2.0
CCNC(=O)C1(C)CCN1CCC(=O)c1ccc(C)cc1 (centres undefined),0.2,4.3,8.0,0.3,0.2,-10.6
COC(=O)c1ccc2c(c1)sc(=NC(=O)CCS(=O)(=O)c1ccccc1)n2C,2.0,-9.5,18.0*,3.6,8.0,-5.6
CCCCn1c(N)c(N(CCOC)C(=O)CN(C)S(=O)(=O)c2ccc(C)cc2)c(=O)[nH]c1=O,0.8,6.9,8.9,-0.8,0.2,-4.6
Cc1ccc(S(=O)(=O)NCC(=O)NCC(=O)NCCc2ccc(Cl)cc2)cc1C,7.3,-13.5,2.2,-0.9,0.7,-2.0
Cc1cc(C)c(C#N)c(SCc2ccccc2[N+](=O)[O-])n1,-5.9,9.2,0.7,-5.2,-1.1,3.9
O=C(CN(Cc1ccccc1Cl)C(=O)c1csnn1)NC1CCCC1,0.3,-5.7,-0.4,1.7,0.7,0.6

# High-throughput results from PubChem BioAssay.
